Laboratory results taken from ChEMBL document CHEMBL4130447, “A Bis-benzopyrroloisoquinoline Alkaloid Incorporating a Cyclobutane Core and a Chlorophenanthroindolizidine Alkaloid with Cytotoxic Activity from Ficus fistulosa var. tengerensis” (J Nat Prod, 2017).

Columns and labels:
MDA-MB-468 = assay: Cytotoxicity against human MDA-MB-468 cells assessed as decrease in cell viability after 72 hrs by CellTiter-Glo luminescence assay; format: functional, cell-based; conditions: MDA-MB-468, 72 h
Summary of the method: (§1)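 Breast cancer lines were maintained in RPMI 1640 with 10% FBS and pen/strep at 37 °C and 5% CO2. Cells were plated at 1000/well, allowed 24 h, then treated 72 h with agents at 1.5–100 μM (diluted in phosphate buffer from a 100 mM DMSO stock). Paclitaxel at 0.01–10 μM served as the reference. Luminescent ATP read-out was used, with IC50 computed relative to 0.1% DMSO controls.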

MDA-MB-231 = assay: Cytotoxicity against human MDA-MB-231 cells assessed as decrease in cell viability after 72 hrs by CellTiter-Glo luminescence assay; format: functional, cell-based; conditions: MDA-MB-231, 72 h; summary of the method: as §1
MCF7 = assay: Cytotoxicity against human MCF7 cells assessed as decrease in cell viability after 72 hrs by CellTiter-Glo luminescence assay; format: functional, cell-based; conditions: MCF7, 72 h; summary of the method: as §1
MCF-10A = assay: Cytotoxicity against human MCF10A cells assessed as decrease in cell viability after 72 hrs by CellTiter-Glo luminescence assay; format: cell-based
Summary of the method: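 MCF10A (non-tumorigenic breast epithelial) cells were grown with 5% horse serum, 20 ng/mL EGF, 0.5 μg/mL hydrocortisone, 10 μg/mL insulin, and pen/strep at 37 °C and 5% CO2. Cells were seeded at 1000/well for 24 h, then exposed 72 h to 1.5–100 μM test agent diluted in phosphate buffer from a 100 mM DMSO stock. Viability was read by ATP luminescence. IC50 was calculated versus 0.1% DMSO-treated cells.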

Structure (SMILES) | IC50 (MDA-MB-468) | IC50 (MDA-MB-231) | IC50 (MCF7) | IC50 (MCF-10A)
CC(=O)O[C@H]1C(=O)[C@@]2(C)[C@H]([C@H](OC(=O)c3ccccc3)[C@]3(O)C[C@H](OC(=O)[C@H](O)[C@@H](NC(=O)c4ccccc4)c4ccccc4)C(C)=C1C3(C)C)[C@]1(OC(C)=O)CO[C@@H]1C[C@@H]2O [PACLITAXEL] | 0.0061 µM | 0.059 µM | 0.0088 µM | 0.0058 µM
COc1cc2cc([C@@H]3[C@H](C(C)=O)[C@@H](C(C)=O)[C@@H]3c3cc4cc(OC)c(OC)cc4c4c3CN3CCC[C@@H]3C4)c3c(c2cc1OC)C[C@@H]1CCCN1C3 | 7.4 µM | > 10 µM | > 10 µM | > 10 µM
COc1cc2cc(CO)c3c(c2cc1OC)CC1CCCN1C3 (racemic) | > 10 µM | > 10 µM | > 10 µM | > 10 µM
COc1cc2cc([C@@H]3[C@@H](C(C)=O)[C@H](C(C)=O)[C@@H]3c3cc4cc(OC)c(OC)cc4c4c3CN3CCC[C@@H]3C4)c3c(c2cc1OC)C[C@@H]1CCCN1C3 | > 10 µM | > 10 µM | > 10 µM | > 10 µM
COc1cc2cc(C3C(C(C)=O)C(C(C)=O)C3c3cc4cc(OC)c(OC)cc4c4c3CN3CCCC3C4)c3c(c2cc1OC)CC1CCCN1C3 (racemic) | > 10 µM | > 10 µM | > 10 µM | > 10 µM
COc1cc2c3c(c4ccc(OC)c(Cl)c4c2cc1OC)CN1CCCC1C3 (racemic) | 0.038 µM | 0.48 µM | 0.91 µM | 10.7 µM
